Assay outcomes deposited in PubChem by several laboratories.
Hits are enriched below; roughly 9.8% of the tested compounds scored in any of these assays.
Rad51 HR inh = blocks human Rad51 in homologous recombination | AID 1385 | 0.085% of 200,000 active | Q06609 | inhibition, % at 10 µM | hRad51 DNA strand exchange, fluorescence dequenching;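 active = inhibition above 40% at the single screening dose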
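material = hRad51 filaments on single-stranded DNA | reagent = Donor/quencher-labelled 47-bp dsDNA substrate | compound = 10 µM final, single point | schedule = strand-exchange reaction 15 min at room temperature | measured by = fluorescein emission 520 nm, excitation 485 nm | read-out basis = % inhibition versus plate control and blank means | benchmarks = plate controls and plate blanks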
PMI act satM6P = PMI (human) activation, high substrate. activation factor at 20 µM. coupled PMI enzyme assay, resazurin fluorescence, 20 min; stronger effect = higher value; 1 = untreated enzyme, 0 = substrate-free blank. 0.34% of 190,000 active. AID 1216. P34949;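 active = activation factor of 2 or more at 20 µM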
Target sequence (P34949 whole entry, looked up): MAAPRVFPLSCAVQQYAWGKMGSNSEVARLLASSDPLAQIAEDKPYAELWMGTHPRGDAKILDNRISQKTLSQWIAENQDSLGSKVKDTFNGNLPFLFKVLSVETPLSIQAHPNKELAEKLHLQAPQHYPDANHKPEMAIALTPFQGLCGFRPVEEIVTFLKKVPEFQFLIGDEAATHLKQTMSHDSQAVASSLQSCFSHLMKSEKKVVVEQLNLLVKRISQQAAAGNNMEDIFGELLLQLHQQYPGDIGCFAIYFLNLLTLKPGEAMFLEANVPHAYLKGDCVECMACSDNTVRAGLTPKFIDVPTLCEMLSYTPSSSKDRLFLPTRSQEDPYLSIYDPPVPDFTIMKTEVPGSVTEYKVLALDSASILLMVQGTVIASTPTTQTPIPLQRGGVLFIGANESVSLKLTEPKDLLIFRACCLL
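Test system: Human PMI in coupled enzyme assay | Input: 15 ng/mL PMI | Medium: HEPES-buffered pH 7.4 with magnesium and detergent | Compound: One concentration, 20 µM, in 1% DMSO | Incubation: Enzyme reaction with compound 20 min at room temperature | Detection: Diaphorase-driven resazurin-to-resorufin fluorescence, excitation 544, emission 590 nm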
PMI act = increases human mannose-6-phosphate isomerase activity. P34949. purified human PMI, coupled resazurin fluorescence, 20 min; stronger effect = higher value; 1 = vehicle control, 0 substrate-free wells. activation factor at 20 µM. 0.005% of 190,000 active. AID 1214;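 active = activation factor of 2 or more at 20 µM, relative to plate controls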
WT yeast gro inh = growth inhibition of WT yeast, mitochondrial fusion screen. mitochondrial fusion phenotypic screen, WT strain. inhibition, % at 10 µM. 2.1% of 190,000 active; in the data active = inhibition above about 58%; tested in S. cerevisiae
L major viab = inhibitors of Leishmania major promastigote growth; Leishmania major promastigotes, resazurin fluorescence viability; AID 1063; inhibition, % at 10 µM; 9% of 200,000 active; in the data active = inhibition above about 50%;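 also: promastigotes grown with compound for 44 hours at 28 °C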
Calpain2 inh = calpain II (pig) inhibition | purified calpain II, fluorogenic peptide substrate, 30 min | inhibition, % at 16 µM | 0.37% of 220,000 active | AID 1236;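 active = inhibition above about 50%, limit read from the data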
A number is an active result.

Screening O=C(NCC1CCCN(Cc2ccccc2F)C1)c1cccc(C(F)(F)F)c1 (stereo not drawn) returned Rad51 HR inh inactive, PMI act satM6P inactive, PMI act inactive, WT yeast gro inh inactive, L major viab 61 and Calpain2 inh inactive.
Screening Cc1nn(C)c(Cl)c1CN1CCCC(CO)(Cc2cccc(Cl)c2)C1 (stereo not drawn) returned Rad51 HR inh inactive, PMI act satM6P inactive, PMI act inactive, L major viab 86 and Calpain2 inh inactive.
For Cc1c(-c2ccccc2)nc2ccccc2c1C(=O)Oc1ccc([N+](=O)[O-])cc1 the results were Rad51 HR inh inactive, PMI act satM6P inactive, PMI act inactive, WT yeast gro inh inactive, L major viab 50 and Calpain2 inh inactive.
`Cc1nc(SCC(=O)NCc2ccco2)c2c(=O)n(C)c(=O)n(CC(C)C)c2n1` gave Rad51 HR inh inactive, PMI act satM6P inactive, PMI act inactive, WT yeast gro inh inactive, L major viab inactive and Calpain2 inh inactive.
CC1=C(C(=O)OCC2CCCO2)C(c2ccc(C)o2)C2=C(CC(c3ccc(F)cc3)CC2=O)N1 (stereo not drawn) was read as Rad51 HR inh inactive, PMI act satM6P inactive, PMI act inactive, WT yeast gro inh inactive, L major viab inactive and Calpain2 inh inactive.
For COc1ccc(NC(=O)CN2CCN(Cc3ccc4c(c3)OCO4)CC2)cc1OC the results were Rad51 HR inh inactive, PMI act satM6P inactive, PMI act inactive, WT yeast gro inh inactive, L major viab 71 and Calpain2 inh inactive.
`COc1ccc(NC(=O)c2ccc3ccccc3n2)cc1S(=O)(=O)Nc1ccccc1Cl` gave Rad51 HR inh inactive, PMI act satM6P inactive, PMI act inactive, WT yeast gro inh inactive, L major viab 98 and Calpain2 inh inactive.
`CCCn1c(=O)c2ccccc2n2c(Sc3nnnn3-c3ccccc3)nnc12` gave Rad51 HR inh inactive, PMI act satM6P inactive, PMI act inactive, WT yeast gro inh inactive, L major viab inactive and Calpain2 inh inactive.
For CN(C)/C=C(\C#N)C(=O)N/N=C(\CC(=O)C(F)(F)F)c1ccco1 the results were Rad51 HR inh inactive, PMI act satM6P inactive, PMI act inactive, WT yeast gro inh inactive, L major viab inactive and Calpain2 inh inactive.
`O=C(CSc1nnc(-c2n[nH]c3ccccc23)n1-c1ccccc1)Nc1ccccc1Cl` gave Rad51 HR inh inactive, PMI act satM6P inactive, PMI act inactive, WT yeast gro inh inactive, L major viab 60 and Calpain2 inh inactive.
`CCOC(=O)c1cc(C)sc1NC(=O)CCC(=O)O` gave Rad51 HR inh inactive, PMI act satM6P inactive, PMI act inactive, WT yeast gro inh inactive, L major viab inactive and Calpain2 inh inactive.
CCOC(=O)C1(Cc2cccc(OC)c2)CCN(Cc2cnc(N)nc2)CC1 was read as PMI act satM6P inactive, PMI act inactive, WT yeast gro inh inactive, L major viab inactive and Calpain2 inh inactive.
`N#Cc1c(NC(=O)c2cccc(S(=O)(=O)Nc3ccc(C(=O)O)cc3)c2)sc2c1CCCC2` gave Calpain2 inh 52.
Screening O=C(COc1ccc(S(=O)(=O)N2CCCC2)cc1)NCC1CCCO1 (stereo not drawn) returned Rad51 HR inh inactive, PMI act satM6P inactive, PMI act inactive, WT yeast gro inh inactive, L major viab inactive and Calpain2 inh inactive.
Screening CC(=O)c1ccc(OC(=O)C(CCS(C)(=O)=O)N2C(=O)c3ccccc3C2=O)cc1 (stereo not drawn) returned Rad51 HR inh inactive, PMI act satM6P inactive, PMI act inactive, WT yeast gro inh inactive, L major viab 67 and Calpain2 inh inactive.
Screening CCOC(=O)c1cc2ccc3ccccc3c2s1 returned Rad51 HR inh inactive, PMI act satM6P inactive, PMI act inactive, WT yeast gro inh 59.8, L major viab inactive and Calpain2 inh inactive.
OCCC1CN(CC(c2ccccc2)c2ccccc2)CCN1C1CCCC1 (stereo not drawn) was read as Rad51 HR inh inactive, PMI act satM6P inactive, PMI act inactive, WT yeast gro inh inactive, L major viab 87 and Calpain2 inh inactive.
N/C(=N\OC(=O)c1cccc2ccccc12)c1ccncc1 was read as Calpain2 inh inactive.
Screening Cc1cccc(NS(=O)(=O)c2ccc3c(c2)Cc2cc(S(=O)(=O)Nc4cccc(C)c4C)ccc2-3)c1C returned PMI act satM6P inactive, PMI act inactive, WT yeast gro inh inactive, L major viab inactive and Calpain2 inh inactive.
Screening CS(=O)(=O)N(CC(=O)Nc1ccc(S(=O)(=O)N2CCCC2)cc1)c1cccc(F)c1 returned Rad51 HR inh inactive and Calpain2 inh inactive.
For CCn1c2c(c(=N)c3c1CCC3)CCCC2 the results were Calpain2 inh inactive.
For O=C(Nc1nc(=O)[nH]s1)c1ccccc1 the results were Rad51 HR inh inactive, PMI act satM6P inactive, PMI act inactive, WT yeast gro inh inactive, L major viab inactive and Calpain2 inh 57.
CC(Sc1ncnc2ccccc12)C(=O)Nc1ccc2c(c1)OCCO2 (stereo not drawn) was read as Rad51 HR inh inactive, PMI act satM6P inactive, PMI act inactive, WT yeast gro inh inactive, L major viab inactive and Calpain2 inh inactive.
Screening COc1ccc(-c2n[nH]c(=S)n2-c2ccc3c(c2)OCCO3)cc1OC returned Rad51 HR inh inactive, PMI act satM6P inactive, PMI act inactive, WT yeast gro inh inactive, L major viab 88 and Calpain2 inh inactive.
For O=[N+]([O-])c1cccc(-c2nnn(C34CC5CC(CC(C5)C3)C4)n2)c1 the results were Rad51 HR inh inactive, PMI act satM6P inactive, PMI act inactive, WT yeast gro inh inactive, L major viab inactive and Calpain2 inh inactive.
`Oc1ccc(CNC2CCCCC2)cc1` gave Rad51 HR inh inactive, PMI act satM6P inactive, PMI act inactive, WT yeast gro inh inactive, L major viab 90.2 and Calpain2 inh inactive.
`CC1CCCC(C)N1C(=S)SCC(=O)O` (stereo not drawn) gave Rad51 HR inh inactive, PMI act satM6P inactive, PMI act inactive, WT yeast gro inh inactive, L major viab inactive and Calpain2 inh inactive.
CC(CCc1ccccc1)NC(=O)CSc1nccc(=O)[nH]1 (stereo not drawn) was read as Rad51 HR inh inactive, PMI act satM6P inactive, PMI act inactive, WT yeast gro inh inactive, L major viab inactive and Calpain2 inh inactive.
`CCOc1ccccc1NC(=O)/C(C#N)=C/c1c(C)nn(-c2ccccc2)c1Cl` gave Rad51 HR inh inactive, PMI act satM6P inactive, PMI act inactive, WT yeast gro inh inactive, L major viab 81.6 and Calpain2 inh inactive.
